Where a name gives a salt, the structure may show the parent alone. Read-outs that look alike come from different tables or passages of the source.
Tests used:
mouse hot plate = test: Hot plate antinociception test; format: in vivo; settings: mice, icv 0.6 nmol, 30 and 45 min after administration
Method in brief: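 Mice received the test compound locally (icv, 0.6 nmol) or systemically (iv, 3000 nmol) and were assessed on the hot plate, with morphine as a reference. Antinociception expressed as % MPE over time and reported as mean ± SEM. Compared with vehicle-treated animals by two-way ANOVA and Bonferroni post hoc tests; significance P < 0.05.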

[1] = Enzymatic stability in human plasma; format: in vitro ADME; settings: 37 °C, compared with Biphalin
Method in brief: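 Test compound incubated in human plasma at 37 °C, with stability followed as a curve over time. Three independent experiments (n = 3), reported as mean ± SEM. Groups compared by two-way ANOVA with Bonferroni post hoc comparisons.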

[2] = system: guinea pig ileum/longitudinal muscle myenteric plexus (μ); test: GPI isolated tissue bioassay; format: biochemical; settings: for IC50: read-out: GPI (μ) IC50, 50% inhibition of muscle contraction, n = 4, ±SEM
mouse vas deferens (δ) [3] = test: MVD isolated tissue bioassay; format: biochemical; settings: read-out: MVD (δ) IC50; 50% inhibition of muscle contraction, n = 4, ±SEM
[4] = system: guinea pig ileum/longitudinal muscle myenteric plexus (μ); settings: read-out: GPI (μ) IC50; ±SEM; ref [1b] and [13]; cited from earlier work
mouse vas deferens (δ) [5] = settings: read-out: MVD (δ) IC50; ±SEM; ref [1b] and [13]; cited from earlier work

Q: What does the source list for `C[C@@H](NC(=O)[C@@H](N)Cc1ccc(O)cc1)C(=O)NCC(=O)N[C@H](CC(=O)NNC(=O)C[C@H](Cc1ccccc1)NC(=O)CNC(=O)[C@@H](C)NC(=O)[C@@H](N)Cc1ccc(O)cc1)Cc1ccccc1` [Compound 1, 2 TFA·(Tyr-D-Ala-Gly-hβ^3Phe-NH)2]?
A: MPE (antinociceptive effect) (mouse hot plate): 100%; enzymatic stability, remaining parent compound versus time [1]: increased stability; IC50 [2]: 50 ± 6.5 nM; IC50 (mouse vas deferens (δ) [3]): 33 ± 9.4 nM

Q: With `C[C@@H](NC(=O)[C@@H](N)Cc1ccc(O)cc1)C(=O)NCCC(=O)N[C@@H](Cc1ccccc1)C(=O)NNC(=O)[C@H](Cc1ccccc1)NC(=O)CCNC(=O)[C@@H](C)NC(=O)[C@@H](N)Cc1ccc(O)cc1` [Compound 2, 2 TFA·(Tyr-D-Ala-βAla-Phe-NH)2] as the compound, how does the “GPI (μ) inhibition at fixed concentration” value ([2]; at 1 μM) read?
A: Its value is 9.2% at 1 μM.

Q: And the “IC50 (GPI)/IC50 (MVD)” value ([2]; ratio)?
A: Its value is >0.75.

Q: What about the IC50 (mouse vas deferens (δ) [3]) of the same compound?
A: Its IC50 is 1300 ± 221 nM.

Q: What does the source list for `C[C@@H](NC(=O)C[C@@H](N)Cc1ccc(O)cc1)C(=O)NCC(=O)N[C@@H](Cc1ccccc1)C(=O)NNC(=O)[C@H](Cc1ccccc1)NC(=O)CNC(=O)[C@@H](C)NC(=O)C[C@@H](N)Cc1ccc(O)cc1` [Compound 4, 2 TFA·(hβ^3Tyr-D-Ala-Gly-Phe-NH)2]?
A: IC50 [2]: 670 ± 139 nM; IC50 (mouse vas deferens (δ) [3]): 710 ± 97 nM

Q: Which IC50 [4] does the source give for Biphalin [Bph] here?
A: Its IC50 is 8.8 ± 0.3 nM.

Q: What about the IC50 (mouse vas deferens (δ) [5]) of the same compound?
A: The IC50 was 2.7 ± 1.5 nM.

Reference: publication PMC3942533 (Journal of medicinal chemistry, 2013)
